How the values were obtained:
[1] = Plasma pharmacokinetics of buparlisib, non-compartmental analysis; assay type: in vivo, human; conditions: oral; for AUC(0-t) / Cmax / Tmax: human, plasma; for AUC(0-t): AUC0–8 h
Method in brief: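 Patients on either platinum/taxane schedule received the oral PI3K-inhibitor test compound at 50 to 100 mg/day. Plasma was sampled on cycle 1/day 1 at 0, 15, 30 and 60 min and at 2, 3, 4.5, 6 and 8 h, plus day 8 pre-dose (taken as 168 h). Non-compartmental analysis: Cmax and Tmax observed; AUClast by linear trapezoidal rule; terminal rate constant by regression of the log-linear terminal phase.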

PTEN-deficient tumor = conditions: buparlisib plus cisplatin; cited from earlier work
[2] = system: patients with advanced solid tumors; assay: Adverse events; assay type: in vivo, human
[3] = system: class IA PI3K paralogues (p110α, β, and δ); conditions: cited from earlier work
[4] = system: patients with advanced solid tumors; conditions: cited from earlier work
[5] = 50 mg, Group 1, 50 mg, n = 6, cycle 1/day 1, mean
[6] = 50 mg, Group 2, 50 mg, n = 4, cycle 1/day 1, mean
[7] = 80 mg, Group 1, 80 mg, n = 3, cycle 1/day 1, mean
[8] = 80 mg, Group 2, 80 mg, n = 6, cycle 1/day 1, mean
[9] = 100 mg, Group 1, 100 mg, n = 7, cycle 1/day 1, mean
[10] = 100 mg, Group 2, 100 mg, n = 4, cycle 1/day 1, mean
[11] = Group 1 (n = 16 subjects), with carboplatin + paclitaxel q21 days
[12] = Group 2 (n = 14 subjects), with carboplatin + weekly paclitaxel q28 days

Nc1cc(C(F)(F)F)c(-c2cc(N3CCOCC3)nc(N3CCOCC3)n2)cn1 [buparlisib]
AUC(0-t) [1, 5]: 1220 ng·h/mL
AUC(0-t) [1, 6]: 1520 ng·h/mL
Cmax [1, 5]: 285 ng/mL
Cmax [1, 6]: 399 ng/mL
Tmax [1, 5]: 4.83 h
Tmax [1, 6]: 2.13 h
AUC(0-t) [1, 7]: 2550 ng·h/mL
AUC(0-t) [1, 8]: 1970 ng·h/mL
Cmax [1, 8]: 555 ng/mL
Tmax [1, 7]: 3.67 h
Tmax [1, 8]: 2.08 h
AUC(0-t) [1, 9]: 3460 ng·h/mL
AUC(0-t) [1, 10]: 3410 ng·h/mL
Cmax [1, 9]: 933 ng/mL
Cmax [1, 10]: 960 ng/mL
Tmax [1, 9]: 1.71 h
Tmax [1, 10]: 2.38 h
plasma exposure to buparlisib versus dose ([1]; 50 to 100 mg, with carboplatin + paclitaxel, Groups 1 and 2): dose-related increases in plasma exposure
effect of combination in PTEN-deficient xenograft (PTEN-deficient tumor): synthetic lethality was achieved
ALT and/or AST elevation, any grade [2, 11]: 9 (56) n (%)
ALT and/or AST elevation, ≥Grade 3 [2, 11]: 2 (13) n (%)
Alkaline phosphatase, increased, any grade [2, 11]: 14 (88) n (%)
Alkaline phosphatase, increased, ≥Grade 3 [2, 11]: 2 (13) n (%)
Alopecia, any grade [2, 11]: 14 (88) n (%)
Anemia, any grade [2, 11]: 13 (81) n (%)
Anemia, ≥Grade 3 [2, 11]: 2 (13) n (%)
Anorexia, any grade [2, 11]: 13 (81) n (%)
Anorexia, ≥Grade 3 [2, 11]: 1 (6) n (%)
Anxiety, any grade [2, 11]: 6 (38) n (%)
Anxiety, ≥Grade 3 [2, 11]: 0 n (%)
Arthralgia, any grade [2, 11]: 13 (81) n (%)
Arthralgia, ≥Grade 3 [2, 11]: 1 (6) n (%)
Constipation, any grade [2, 11]: 11 (69) n (%)
Constipation, ≥Grade 3 [2, 11]: 0 n (%)
Cough, any grade [2, 11]: 9 (56) n (%)
Cough, ≥Grade 3 [2, 11]: 0 n (%)
Depressed mood, any grade [2, 11]: 6 (38) n (%)
Depressed mood, ≥Grade 3 [2, 11]: 1 (6) n (%)
Diarrhea, any grade [2, 11]: 14 (88) n (%)
Diarrhea, ≥Grade 3 [2, 11]: 1 (6) n (%)
Dizziness, any grade [2, 11]: 10 (63) n (%)
Dizziness, ≥Grade 3 [2, 11]: 0 n (%)
Dyspnea, any grade [2, 11]: 11 (69) n (%)
Dyspnea, ≥Grade 3 [2, 11]: 0 n (%)
Fatigue, any grade [2, 11]: 14 (88) n (%)
Fatigue, ≥Grade 3 [2, 11]: 1 (6) n (%)
Hypercholesterolemia, any grade [2, 11]: 7 (44) n (%)
Hypercholesterolemia, ≥Grade 3 [2, 11]: 0 n (%)
Hyperglycemia, any grade [2, 11]: 15 (94) n (%)
Hyperglycemia, ≥Grade 3 [2, 11]: 2 (13) n (%)
Hypertension, any grade [2, 11]: 6 (38) n (%)
Hypertension, ≥Grade 3 [2, 11]: 0 n (%)
Hypertriglyceridemia, any grade [2, 11]: 7 (44) n (%)
Hypertriglyceridemia, ≥Grade 3 [2, 11]: 0 n (%)
Hypoalbuminemia, any grade [2, 11]: 14 (88) n (%)
Hypoalbuminemia, ≥Grade 3 [2, 11]: 0 n (%)
Hypocalcemia, any grade [2, 11]: 6 (38) n (%)
Hypocalcemia, ≥Grade 3 [2, 11]: 1 (6) n (%)
Hypomagnesemia, any grade [2, 11]: 10 (63) n (%)
Hypomagnesemia, ≥Grade 3 [2, 11]: 0 n (%)
Hyponatremia, any grade [2, 11]: 8 (50) n (%)
Hyponatremia, ≥Grade 3 [2, 11]: 3 (19) n (%)
Hypophosphatemia, any grade [2, 11]: 2 (13) n (%)
Hypophosphatemia, ≥Grade 3 [2, 11]: 2 (13) n (%)
INR, increased, any grade [2, 11]: 6 (38) n (%)
INR, increased, ≥Grade 3 [2, 11]: 0 n (%)
Leukopenia, any grade [2, 11]: 12 (75) n (%)
Leukopenia, ≥Grade 3 [2, 11]: 2 (13) n (%)
Lymphopenia, any grade [2, 11]: 12 (75) n (%)
Lymphopenia, ≥Grade 3 [2, 11]: 12 (75) n (%)
Mucositis, oral, any grade [2, 11]: 6 (38) n (%)
Mucositis, oral, ≥Grade 3 [2, 11]: 0 n (%)
Myalgia, any grade [2, 11]: 11 (69) n (%)
Myalgia, ≥Grade 3 [2, 11]: 1 n (%)
Nausea, any grade [2, 11]: 12 (75) n (%)
Nausea, ≥Grade 3 [2, 11]: 0 n (%)
Neuropathy, sensory, any grade [2, 11]: 7 (44) n (%)
Neuropathy, sensory, ≥Grade 3 [2, 11]: 1 (6) n (%)
Neutropenia, any grade [2, 11]: 4 (25) n (%)
Neutropenia, ≥Grade 3 [2, 11]: 2 (13) n (%)
Rash, skin toxicity, any grade [2, 11]: 13 (81) n (%)
Rash, skin toxicity, ≥Grade 3 [2, 11]: 0 n (%)
Thrombocytopenia, any grade [2, 11]: 13 (81) n (%)
Thrombocytopenia, ≥Grade 3 [2, 11]: 3 (19) n (%)
incidence rate of ≥grade 3 leukopenia ([2]; Group 2): 64%
incidence rate of ≥grade 3 neutropenia ([2]; Group 2): 79%
ALT and/or AST elevation, any grade [2, 12]: 6 (43) n (%)
ALT and/or AST elevation, ≥Grade 3 [2, 12]: 1 (7) n (%)
Alkaline phosphatase, elevated, any grade [2, 12]: 5 (36) n (%)
Alkaline phosphatase, elevated, ≥Grade 3 [2, 12]: 1 (7) n (%)
Alopecia, any grade [2, 12]: 11 (79) n (%)
Anemia, any grade [2, 12]: 14 (100) n (%)
Anemia, ≥Grade 3 [2, 12]: 1 (7) n (%)
Anorexia, any grade [2, 12]: 9 (64) n (%)
Anorexia, ≥Grade 3 [2, 12]: 0 n (%)
Anxiety, any grade [2, 12]: 5 (36) n (%)
Anxiety, ≥Grade 3 [2, 12]: 0 n (%)
Arthralgia, any grade [2, 12]: 7 (50) n (%)
Arthralgia, ≥Grade 3 [2, 12]: 0 n (%)
Constipation, any grade [2, 12]: 8 (57) n (%)
Constipation, ≥Grade 3 [2, 12]: 0 n (%)
Cough, any grade [2, 12]: 8 (57) n (%)
Cough, ≥Grade 3 [2, 12]: 0 n (%)
Diarrhea, any grade [2, 12]: 7 (50) n (%)
Diarrhea, ≥Grade 3 [2, 12]: 0 n (%)
Dyspepsia, any grade [2, 12]: 6 (43) n (%)
Dyspepsia, ≥Grade 3 [2, 12]: 0 n (%)
Fatigue, any grade [2, 12]: 11 (79) n (%)
Fatigue, ≥Grade 3 [2, 12]: 2 (14) n (%)
Hypercholesterolemia, any grade [2, 12]: 9 (64) n (%)
Hypercholesterolemia, ≥Grade 3 [2, 12]: 0 n (%)
Hyperglycemia, any grade [2, 12]: 14 (100) n (%)
Hyperglycemia, ≥Grade 3 [2, 12]: 0 n (%)
Hypertension, any grade [2, 12]: 6 (43) n (%)
Hypertension, ≥Grade 3 [2, 12]: 0 n (%)
Hypertriglyceridemia, any grade [2, 12]: 8 (57) n (%)
Hypertriglyceridemia, ≥Grade 3 [2, 12]: 1 (7) n (%)
Hypoalbuminemia, any grade [2, 12]: 13 (93) n (%)
Hypoalbuminemia, ≥Grade 3 [2, 12]: 0 n (%)
Hypocalcemia, any grade [2, 12]: 5 (36) n (%)
Hypocalcemia, ≥Grade 3 [2, 12]: 0 n (%)
Hypokalemia, any grade [2, 12]: 5 (36) n (%)
Hypokalemia, ≥Grade 3 [2, 12]: 1 (7) n (%)
Hypomagnesemia, any grade [2, 12]: 7 (50) n (%)
Hypomagnesemia, ≥Grade 3 [2, 12]: 0 n (%)
Hyponatremia, any grade [2, 12]: 6 (43) n (%)
Hyponatremia, ≥Grade 3 [2, 12]: 0 n (%)
Leukopenia, any grade [2, 12]: 14 (100) n (%)
Leukopenia, ≥Grade 3 [2, 12]: 9 (64) n (%)
Lymphopenia, any grade [2, 12]: 7 (50) n (%)
Lymphopenia, ≥Grade 3 [2, 12]: 7 (50) n (%)
Mucositis, oral, any grade [2, 12]: 5 (36) n (%)
Mucositis, oral, ≥Grade 3 [2, 12]: 2 (14) n (%)
Myalgia, any grade [2, 12]: 5 (36) n (%)
Myalgia, ≥Grade 3 [2, 12]: 0 n (%)
Nausea, any grade [2, 12]: 10 (71) n (%)
Nausea, ≥Grade 3 [2, 12]: 0 n (%)
Neuropathy, sensory, any grade [2, 12]: 5 (36) n (%)
Neuropathy, sensory, ≥Grade 3 [2, 12]: 0 n (%)
Neutropenia, any grade [2, 12]: 13 (93) n (%)
Neutropenia, ≥Grade 3 [2, 12]: 11 (79) n (%)
Pain, not otherwise specified, any grade [2, 12]: 5 (36) n (%)
Pain, not otherwise specified, ≥Grade 3 [2, 12]: 0 n (%)
Rash, skin toxicity, any grade [2, 12]: 8 (57) n (%)
Rash, skin toxicity, ≥Grade 3 [2, 12]: 0 n (%)
Thrombocytopenia, any grade [2, 12]: 13 (93) n (%)
Thrombocytopenia, ≥Grade 3 [2, 12]: 0 n (%)
febrile neutropenia ([2]; both groups): no episodes of febrile neutropenia
treatment-related deaths ([2]; both groups): no treatment-related deaths
inhibition of class IA PI3K paralogues [3]: potently inhibits
maximum tolerated dose (MTD) of buparlisib monotherapy [4]: 100 mg/day
most common adverse events ([4]; monotherapy, 83 patients, dose escalation and expansion): decreased appetite, diarrhea, nausea, hyperglycemia, and rash
patients with radiographic responses ([4]; monotherapy, among 83 patients, one confirmed, three unconfirmed): Four

Reference: article PMC6698915 (Cancer chemotherapy and pharmacology, 2015)
